Reference: ChEMBL document CHEMBL4325893, “Synthesis and antibacterial profiles of targeted triclosan derivatives” (2019)
Converted amounts (≈) assume the structure as drawn.

Assays:
[1] = Antibacterial activity against Salmonella enterica subspecies enterica serotype Nottingham NCTC 7832 after 18 hrs; assay type: functional, Salmonella enterica subsp. enterica serovar Nottingham; settings: NCTC 7832, 18 h
In short: (§1)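 Broth microdilution in Nutrient Broth No. 2; stocks in ethanol diluted to 0.01–128 µg/ml (triclosan) or 0.25–256 µg/ml (glycosides). Overnight 37 °C NB2 cultures diluted 1 in 10^4 in saline and added to the dilutions. Incubation at 37 °C with agitation, OD read every 15 min; MIC is the lowest concentration preventing any OD rise after 18 h.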

[2] = system: Staphylococcus aureus; experiment: Antibacterial activity against Staphylococcus aureus ATCC 25923 after 18 hrs; assay type: functional; settings: ATCC 25923, 18 h; in short: as §1
[3] = system: Salmonella enterica subsp. enterica serovar Abony; experiment: Antibacterial activity against Salmonella enterica subspecies enterica serotype Abony NCTC 6017 after 18 hrs; assay type: functional; settings: NCTC 6017, 18 h; in short: as §1
[4] = system: Staphylococcus aureus; experiment: Antibacterial activity against Staphylococcus aureus ATCC 6538P after 18 hrs; assay type: functional; in short: as §1
[5] = system: Pseudomonas aeruginosa; experiment: Antibacterial activity against Pseudomonas aeruginosa ATCC 27853 after 18 hrs; assay type: functional; settings: ATCC 27853, 18 h; in short: as §1
[6] = system: Hafnia alvei; experiment: Antibacterial activity against Hafnia alvei 13337 after 18 hrs; assay type: functional; settings: Hafnia alvei, 13337, 18 h; in short: as §1
[7] = system: Klebsiella pneumoniae; experiment: Antibacterial activity against Klebsiella pneumoniae ATCC 13883 after 18 hrs; assay type: functional; settings: ATCC 13883, 18 h; in short: as §1
[8] = system: Streptococcus agalactiae; experiment: Antibacterial activity against Streptococcus agalactiae OCC 182 after 18 hrs; assay type: functional; settings: OCC 182, 18 h
In short: (§2)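 Broth microdilution in Nutrient Broth No. 2. Ethanol stocks were diluted in broth to 0.01–128 µg/ml for triclosan and 0.25–256 µg/ml for glycosides. Overnight 37°C NB2 cultures were diluted 1 in 10^4 in saline and added to the wells. Plates were incubated at 37°C with OD read every 15 min after agitation. MIC was the lowest concentration giving no OD increase at 18 h.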

[9] = system: Citrobacter freundii; experiment: Antibacterial activity against Citrobacter freundii OCC 851 after 18 hrs; assay type: functional; settings: OCC 851, 18 h; in short: as §1
[10] = system: Klebsiella pneumoniae; experiment: Antibacterial activity against Klebsiella pneumoniae ATCC 10031 after 18 hrs; assay type: functional; settings: ATCC 10031, 18 h; in short: as §1
[11] = Antibacterial activity against Salmonella enterica subspecies enterica serotype Virchow NCTC 5742 after 18 hrs; assay type: functional, Salmonella enterica subsp. enterica serovar Virchow; settings: NCTC 5742, 18 h; in short: as §1
[12] = Antibacterial activity against Enterobacter cloacae ATCC 13047 after 18 hrs; assay type: functional, Enterobacter cloacae subsp. cloacae; settings: ATCC 13047, 18 h; in short: as §1
[13] = system: Staphylococcus saprophyticus; experiment: Antibacterial activity against Staphylococcus saprophyticus ATCC 15305 after 18 hrs; assay type: functional; settings: ATCC 15305, 18 h; in short: as §2
[14] = system: Escherichia hermannii; experiment: Antibacterial activity against Escherichia hermannii 33650 after 18 hrs; assay type: functional; settings: Atlantibacter hermannii, 33650, 18 h; in short: as §1
[15] = system: Proteus mirabilis; experiment: Antibacterial activity against Proteus mirabilis ATCC 12453 after 18 hrs; assay type: functional; settings: ATCC 12453, 18 h; in short: as §1
[16] = system: Streptococcus pneumoniae; experiment: Antibacterial activity against Streptococcus pneumoniae ATCC 49619 after 18 hrs; assay type: functional; settings: ATCC 49619, 18 h; in short: as §2
[17] = system: Staphylococcus aureus; experiment: Antibacterial activity against Staphylococcus aureus ATCC 29213 after 18 hrs; assay type: functional; settings: ATCC 29213, 18 h; in short: as §1
[18] = Antibacterial activity against Salmonella enterica subspecies enterica serotype Arizonae OCC 706 after 18 hrs; assay type: functional, Salmonella enterica subsp. enterica serovar Arizonae; settings: OCC 706, 18 h; in short: as §1
[19] = system: Escherichia coli; experiment: Antibacterial activity against Escherichia coli ATCC 10536 after 18 hrs; assay type: functional; settings: ATCC 10536, 18 h; in short: as §1
[20] = Antibacterial activity against Salmonella enterica subspecies enterica serotype Indiana OCC 597 after 18 hrs; assay type: functional, Salmonella enterica subsp. enterica serovar Indiana; settings: OCC 597, 18 h; in short: as §1
[21] = system: Salmonella enteritidis; experiment: Antibacterial activity against Salmonella enterica subspecies enterica serotype Enteritidis 13076 after 18 hrs; assay type: functional, Salmonella enterica subsp. enterica serovar Enteritidis; settings: Salmonella enterica, 13076, 18 h; in short: as §1
[22] = system: Staphylococcus aureus; experiment: Antibacterial activity against Staphylococcus aureus ATCC 6538 after 18 hrs; assay type: functional; settings: ATCC 6538, 18 h; in short: as §1
[23] = system: Staphylococcus haemolyticus; experiment: Antibacterial activity against Staphylococcus haemolyticus OCC 2223 after 18 hrs; assay type: functional; settings: OCC 2223, 18 h; in short: as §2
[24] = system: Staphylococcus epidermidis; experiment: Antibacterial activity against Staphylococcus epidermidis 155 after 18 hrs; assay type: functional; settings: Staphylococcus epidermidis, 155, 18 h; in short: as §1
[25] = system: Escherichia coli; experiment: Antibacterial activity against Escherichia coli NCTC 13216 after 18 hrs; assay type: functional; settings: NCTC 13216, 18 h; in short: as §1
[26] = system: Staphylococcus epidermidis; experiment: Antibacterial activity against Staphylococcus epidermidis ATCC 12228 after 18 hrs; assay type: functional; settings: ATCC 12228, 18 h; in short: as §1
[27] = system: Escherichia coli; experiment: Antibacterial activity against Escherichia coli ATCC 35218 after 18 hrs; assay type: functional; settings: ATCC 35218, 18 h; in short: as §1
[28] = Antibacterial activity against Salmonella enterica subspecies enterica serotype Dublin OCC 627 after 18 hrs; assay type: functional, Salmonella enterica subsp. enterica serovar Dublin; settings: OCC 627, 18 h; in short: as §1

MIC [1]: 2 to 8 µg/mL (≈ 4.74 to 19 µM)
MIC [2]: 0.5 µg/mL (≈ 1.19 µM)
MIC [3]: 2 to 8 µg/mL (≈ 4.74 to 19 µM)
MIC [4]: 0.5 µg/mL (≈ 1.19 µM)
MIC [5]: > 256 µg/mL
MIC [6]: 0.5 µg/mL (≈ 1.19 µM)
MIC [7]: 0.5 µg/mL (≈ 1.19 µM)
MIC [8]: 128 µg/mL (≈ 304 µM)
MIC [9]: 8 µg/mL (≈ 19 µM)
MIC [10]: 0.5 µg/mL (≈ 1.19 µM)
MIC [11]: 2 to 8 µg/mL (≈ 4.74 to 19 µM)
MIC [12]: 0.5 µg/mL (≈ 1.19 µM)
MIC [13]: 8 µg/mL (≈ 19 µM)
MIC [14]: 1 µg/mL (≈ 2.37 µM)
MIC [15]: 4 µg/mL (≈ 9.49 µM)
MIC [16]: 64 µg/mL (≈ 152 µM)
MIC [17]: 0.5 µg/mL (≈ 1.19 µM)
MIC [18]: 2 to 8 µg/mL (≈ 4.74 to 19 µM)
MIC [19]: 0.5 to 4 µg/mL (≈ 1.19 to 9.49 µM)
MIC [20]: 2 to 8 µg/mL (≈ 4.74 to 19 µM)
MIC [21]: 2 to 8 µg/mL (≈ 4.74 to 19 µM)
MIC [22]: 0.5 µg/mL (≈ 1.19 µM)
MIC [24]: 0.5 µg/mL (≈ 1.19 µM)
MIC [25]: 0.5 to 4 µg/mL (≈ 1.19 to 9.49 µM)
MIC [26]: 0.5 µg/mL (≈ 1.19 µM)
MIC [27]: 0.5 to 4 µg/mL (≈ 1.19 to 9.49 µM)
MIC [28]: 2 to 8 µg/mL (≈ 4.74 to 19 µM)
Compound: O[C@@H]1[C@@H](Oc2cc(Cl)ccc2Oc2ccc(Cl)cc2Cl)OC[C@@H](O)[C@H]1O
MIC [23]: 0.5 µg/mL (≈ 1.19 µM)
